In ChEMBL document CHEMBL4270571, “6-Biphenylmethyl-3-hydroxypyrimidine-2,4-diones potently and selectively inhibited HIV reverse transcriptase-associated RNase H” (Eur J Med Chem, 2018):

Experiments:
[1] = target: Human immunodeficiency virus type 1 integrase (Human immunodeficiency virus 1, UniProt Q7ZJM1); assay: Inhibition of HIV integrase strand transfer activity expressed in Escherichia coli BL21 (DE3) using 5' biotin ATGTGGAAAATCTCTAGCA primer annealed with ACTGCTAGAGATTTTCCACAT 3' Cy5 template preincubated for 10 mins followed by primer/template addition measured after 30 mins by fluorescence assay
Method in brief: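 Purified HIV integrase in 10 mM HEPES pH 7.5, 10% glycerol, 10 mM MnCl₂, 1 mM DTT, with compounds in duplicate at 0.13–100 (final), 10 min at 25 °C. 500 nM biotin/Cy5 oligo duplex added, 30 min at 37 °C, EDTA quench. Products captured on streptavidin beads, washed, NaOH-denatured, formamide-eluted, read at 635/675.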

[2] = tested on: Human immunodeficiency virus 1; assay: Antiviral activity against HIV1 infected in human P4R5 cells assessed as reduction in viral infection preincubated with cells for 24 hrs followed by viral infection measured after 48 hrs by fluorescence based MAGI assay; assay type: functional, organism-based
Method in brief: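 P4R5 indicator cells were seeded at 4 × 10³ per well in DMEM/10% FBS with puromycin. They were pretreated for 24 h with 1% DMSO or a range of compound concentrations, then infected with HIV-1 at an MOI of 1.25 for another 48 h. Cells were lysed and β-galactosidase was read by fluorescence with MUG substrate. EC50 is given as mean ± SD of at least two independent experiments.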

[3] = Cytotoxicity against human P4R5 cells assessed as reduction in cell viability after 72 hrs by XTT assay; assay type: cell-based
Method in brief: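 P4R5 cells seeded at 4 × 10³ per well in DMEM/10% FBS with puromycin ([…]). Cells treated with 1% DMSO or varying compound concentrations for 72 h, then viability read by XTT kit. CC50 = concentration giving 50% cell death, mean from at least two independent experiments.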

Gag-Pol polyprotein = Gag-Pol polyprotein (Human immunodeficiency virus type 1 group M subtype B (isolate HXB2)(HIV-1), UniProt P04585); assay: Inhibition of recombinant HIV1 reverse transcriptase polymerase expressed in Escherichia coli JM109 assessed as decrease in extension of 18 nucleotide DNA primer annealed to 100 nucleotide DNA template measured after 30 mins; set-up: species or system Human immunodeficiency virus 1
Method in brief: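 18-nt DNA primer annealed to 100-nt DNA template (40 nM) was extended by 20 nM RT with dNTPs in 50 mM Tris pH 7.8, 50 mM NaCl, 1% DMSO, with increasing compound concentrations. Reactions were started with 6 mM MgCl₂, run 30 min at 37 °C, and stopped with EDTA. dsDNA formed was quantified by fluorescent dye (ex/em 504/531 nm), and dose-response data were fitted to a logistic curve.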

[4] = target: Human immunodeficiency virus type 1 reverse transcriptase (Human immunodeficiency virus 1, UniProt Q72547); assay: Inhibition of recombinant HIV1 reverse transcriptase RNase H expressed in Escherichia coli JM109 using RNA/DNA duplex substrate HTS1 as substrate
[5] = Selectivity ratio of CC50 for human P4R5 cells to EC50 for HIV1 infected in human P4R5 cells; assay type: toxicity, cell-based
Method in brief: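 P4R5 indicator cells, 4 × 10³ per well in DMEM/10% FBS with puromycin. […] Cytotoxicity arm: uninfected cells, compound for 72 h, XTT read-out; CC50 is 50% cell death. Each value is mean ± SD of ≥2 independent experiments.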

Sequence of Human immunodeficiency virus type 1 integrase (Q7ZJM1 whole entry): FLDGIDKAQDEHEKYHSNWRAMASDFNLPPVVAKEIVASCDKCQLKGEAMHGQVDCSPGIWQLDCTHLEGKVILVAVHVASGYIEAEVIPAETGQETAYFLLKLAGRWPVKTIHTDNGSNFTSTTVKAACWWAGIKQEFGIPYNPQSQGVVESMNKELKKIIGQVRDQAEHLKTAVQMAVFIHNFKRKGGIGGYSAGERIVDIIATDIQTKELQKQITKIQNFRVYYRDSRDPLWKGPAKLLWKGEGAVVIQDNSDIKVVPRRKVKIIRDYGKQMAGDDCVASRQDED

Row | Structure (SMILES) | IC50 [1] | EC50 [2] | CC50 [3] | IC50 (Gag-Pol polyprotein) | IC50 [4] | Ratio CC50/EC50 [5]
1 | O=c1cc(Cc2ccc(-c3ccc(F)cc3F)cc2)[nH]c(=O)n1O | > 100 µM | 5.6 µM | 11 µM | > 10 µM | 0.015 µM | 
2 | CCOCn1c(Cc2ccc(-c3ccc(Cl)c(F)c3)cc2)cc(=O)n(O)c1=O |  |  |  |  | 0.43 µM | 
3 | O=c1cc(Cc2cccc(-c3ccccc3)c2)[nH]c(=O)n1O | > 100 µM | 9.6 µM | 16 µM | > 10 µM | 0.016 µM | 
4 | CC(C)c1c(Cc2ccccc2)n(COCc2cccc(Cl)c2F)c(=O)n(O)c1=O |  |  |  |  | 0.9 µM | 
5 | O=c1cc(Cc2ccc(-c3cc(Cl)cc(C(F)(F)F)c3)cc2)[nH]c(=O)n1O | > 100 µM | > 20 µM | > 100 µM | > 10 µM | 0.015 µM | 
6 | O=c1cc(Cc2cccc(-c3ccc(Cl)cc3)c2)[nH]c(=O)n1O | > 100 µM | 7.6 µM | 27 µM | > 10 µM | 0.012 µM | 4 to 6
7 | COc1ccc(-c2cccc(Cc3cc(=O)n(O)c(=O)[nH]3)c2)cc1F | > 100 µM | 12 µM | 20 µM | > 10 µM | 0.0077 µM | 
8 | O=c1cc(Cc2ccc(-c3ccccc3)cc2)[nH]c(=O)n1O | > 100 µM | 10 µM | 11 µM | > 10 µM | 0.016 µM | 
9 | CC(C)c1c(Cc2ccccc2)n(COCc2ccc(F)cc2F)c(=O)n(O)c1=O |  |  |  |  | 1.8 µM | 
10 | CCOCn1c(Cc2ccc(F)cc2)c(C(C)C)c(=O)n(O)c1=O |  |  |  |  | > 25 µM | 
11 | Cc1cc(-c2cccc(Cc3cc(=O)n(O)c(=O)[nH]3)c2)ccc1F | > 100 µM | 12 µM | 37 µM | > 10 µM | 0.0088 µM | 
12 | CC(C)c1c(Cc2ccccc2)n(COCc2ccc(F)cc2)c(=O)n(O)c1=O |  |  |  |  | 2.1 µM | 
13 | CC(C)c1c(Cc2ccccc2)n(COCCCCc2ccc(F)cc2)c(=O)n(O)c1=O |  |  |  |  | 1.8 µM | 
14 | CCOCn1c(Cc2ccc(-c3ccc(C#N)cc3)cc2)c(C)c(=O)n(O)c1=O |  |  |  |  | 5.2 µM | 
15 | CCOCn1c(Cc2ccc(-c3cc(OC)cc(OC)c3)cc2)c(C)c(=O)n(O)c1=O |  |  |  |  | 6.7 µM | 
16 | CC(C)c1c(Cc2ccc(F)cc2)n(Cc2ccccc2)c(=O)n(O)c1=O |  |  |  |  | 10 µM | 
17 | CCc1c(-c2ccc(F)cc2)n(COCc2ccc(F)cc2)c(=O)n(O)c1=O |  |  |  |  | 17 µM | 
18 | O=c1cc(Cc2ccc(-c3ccc(Cl)cc3Cl)cc2)[nH]c(=O)n1O | > 100 µM | 13 µM | > 100 µM | > 10 µM | 0.0092 µM | 
19 | CCc1c(Cc2ccccc2)c(=O)n(O)c(=O)n1COCc1ccc(F)cc1 |  |  |  |  | 15 µM | 
20 | O=c1cc(Cc2ccc(Br)cc2)[nH]c(=O)n1O | > 100 µM | > 20 µM | 64 µM | > 10 µM | 0.011 µM | 
21 | O=c1cc(Cc2cccc(-c3cccc(Cl)c3)c2)[nH]c(=O)n1O | > 100 µM | 11 µM | 62 µM | 10 µM | 0.02 µM | 4 to 6
22 | CC(C)c1c(Cc2ccccc2)n(CCc2ccc(F)cc2)c(=O)n(O)c1=O |  |  |  |  | 6.6 µM | 
23 | O=c1cc(Cc2cccc(Br)c2)[nH]c(=O)n1O | > 100 µM | > 20 µM | 63 µM | > 10 µM | 0.013 µM | 
24 | CC(C)c1c(Cc2ccc(F)cc2)n(COCc2ccc(F)cc2)c(=O)n(O)c1=O |  |  |  |  | 6.2 µM | 

Row | Structure (SMILES) | IC50 [1] | EC50 [2] | CC50 [3] | IC50 (Gag-Pol polyprotein) | IC50 [4] | Ratio CC50/EC50 [5]
25 | O=c1cc(Cc2ccc(-c3ccc(Cl)c(F)c3)cc2)[nH]c(=O)n1O | > 100 µM | 15 µM | 59 µM | > 10 µM | 0.0094 µM | 
26 | O=c1cc(Cc2ccc(-c3cccc(Cl)c3)cc2)[nH]c(=O)n1O | > 100 µM | > 20 µM | > 100 µM | > 10 µM | 0.016 µM | 
27 | CC(C)c1c(Cc2ccccc2)n(Cc2ccccc2)c(=O)n(O)c1=O |  |  |  |  | 15 µM | 
28 | COc1ccc(-c2ccc(Cc3cc(=O)n(O)c(=O)[nH]3)cc2)cc1F | > 100 µM | 11 µM | 49 µM | > 10 µM | 0.0076 µM | 4 to 6
29 | CC(C)c1c(Cc2ccc(F)cc2)n(Cc2ccc(F)cc2)c(=O)n(O)c1=O |  |  |  |  | 13 µM | 
30 | CC(C)c1c(Cc2ccccc2)n(COCc2ccc(F)cc2)c(=O)n(C)c1=O |  |  |  |  | 7 µM | 
31 | O=c1cc(Cc2ccc(-c3ccc(C(F)(F)F)cc3C(F)(F)F)cc2)[nH]c(=O)n1O | > 100 µM | > 20 µM | > 100 µM | > 10 µM | 0.085 µM | 
32 | O=c1cc(Nc2ccc(-c3ccccc3)cc2)[nH]c(=O)n1O |  |  |  | 2 µM |  | 
33 | CC(C)c1c(Cc2ccccc2)n(CCCc2ccc(F)cc2)c(=O)n(O)c1=O |  |  |  |  | 3.8 µM | 
34 | O=c1cc(Cc2ccc(-c3ccc(C(F)(F)F)cc3)cc2)[nH]c(=O)n1O | > 100 µM | 16 µM | > 100 µM | > 10 µM | 0.047 µM | 
35 | O=c1cc(Cc2cccc(-c3cccc(C(F)(F)F)c3)c2)[nH]c(=O)n1O | > 100 µM | > 20 µM | > 100 µM | > 10 µM | 0.037 µM | 
36 | Cc1cc(-c2ccc(Cc3cc(=O)n(O)c(=O)[nH]3)cc2)ccc1F | > 100 µM | > 20 µM | > 100 µM | > 10 µM | 0.011 µM | 
37 | CC(C)c1c(Cc2ccccc2)n(COCCc2ccc(F)cc2)c(=O)n(O)c1=O |  |  |  |  | 2.8 µM | 
38 | CCOCn1c(Cc2ccc(-c3ccccc3)cc2)cc(=O)n(O)c1=O |  | > 20 µM | > 100 µM |  | > 5 µM | 
39 | CCOCn1c(Cc2ccc(-c3ccccc3)cc2)c(C)c(=O)n(O)c1=O |  |  |  |  | 6.2 µM | 
40 | CCOCn1c(Cc2ccccc2)c(C(C)C)c(=O)n(O)c1=O |  |  |  |  | 6.8 µM | 
41 | COn1c(=O)c(C(C)C)c(Cc2ccccc2)n(COCc2ccc(F)cc2)c1=O |  |  |  |  | 11 µM | 
42 | O=c1cc(Cc2cccc(-c3cc(Cl)cc(C(F)(F)F)c3)c2)[nH]c(=O)n1O | > 100 µM | 20 µM | > 100 µM | > 10 µM | 0.038 µM | 
43 | O=c1cc(Cc2cccc(-c3cccc(F)c3)c2)[nH]c(=O)n1O | > 100 µM | 9.9 µM | 14 µM | > 10 µM | 0.018 µM | 
44 | CCOCn1c(Cc2ccc(-c3ccc(C(F)(F)F)cc3)cc2)cc(=O)n(O)c1=O |  |  |  |  | 2.1 µM | 
45 | O=c1cc(Cc2ccc(-c3cccc(F)c3)cc2)[nH]c(=O)n1O | > 100 µM | 12 µM | 24 µM | > 10 µM | 0.028 µM | 
46 | CC(C)c1c(Cc2ccccc2)n(CCCCc2ccc(F)cc2)c(=O)n(O)c1=O |  |  |  |  | 0.9 µM | 
47 | O=c1cc(Cc2ccc(-c3cccc(C(F)(F)F)c3)cc2)[nH]c(=O)n1O | > 100 µM | > 20 µM | > 100 µM | > 10 µM | 0.025 µM | 
48 | CC(C)c1c(Cc2ccccc2)n(COCc2ccccc2)c(=O)n(O)c1=O |  |  |  |  | 2.5 µM | 
